Experimental data of several laboratories.
Compare with care: the assays were run in different laboratories. In brackets after ≈: the same amount, converted by molar mass.
Organism: Pseudomonas aeruginosa

| Compound | observed | method | strain | concentration | time | quantity | result |
| --- | --- | --- | --- | --- | --- | --- | --- |
| O=c1cccccc1S | microbial growth | broth dilution | ATCC27853 | – | – | MIC80 | > 71.4 µM |
| COc1c(C)c(O)c(C)c(O)c1C(=O)/C=C/c1ccccc1 | microbial killing | broth dilution | ATCC27853 | – | – | MBC | > 5000 µg/mL |
| C#CCCCCCCCCC=CCC(O)CC(O)CO (stereo not drawn) | microbial growth | broth dilution | ATCC27853 | – | – | IC50 | > 200 µg/mL |
| COc1c(C)c(OC(C)=O)c(C)c(O)c1C(=O)/C=C/c1ccccc1 | microbial killing | broth dilution | ATCC27853 | – | – | MBC | > 5000 µg/mL |
| CC(C)Oc1c(NC(=O)c2ccc(NC(=O)[C@H](CC(N)=O)NC(=O)c3ccc(NC(=O)c4cc(C#N)cn4C)cc3)cc2)ccc(C(=O)Nc2ccc(C(=O)O)cc2)c1O | microbial growth | – | PA14 | – | – | MIC | > 64 µg/mL |
| O=C(Sc1cccccc1=O)c1cccc(C(F)(F)F)c1 | microbial growth | broth dilution | ATCC27853 | – | – | MIC80 | > 71.4 µM |
| CC1(C)SC2C(NC(=O)C(NC(=O)C3=C(O)C4(CC4)NC3=O)c3ccccc3)C(=O)N2C1C(=O)O (stereo not drawn) | microbial growth | well diffusion | PAO1 | 200 µM | – | inhibition zone | 12 mm |
| COc1c(C)c(OS(=O)(=O)c2ccc3ccccc3c2)c(C)c(O)c1C(=O)/C=C/c1ccccc1 | microbial killing | broth dilution | ATCC27853 | – | – | MBC | > 5000 µg/mL |
| COc1cc(C=Cc2cc(-c3ccccc3)nc(O)n2)ccc1O | microbial growth | disc diffusion | ATCC27853 | 500 µg/mL | – | inhibition zone | 14.3 mm |
| CC(C)COc1c(NC(=O)c2ccc(NC(=O)[C@H](CC(N)=O)NC(=O)c3ccc(NC(=O)c4ccc(C#N)cc4)cc3)cc2)ccc(C(=O)Nc2ccc(C(=O)O)cc2)c1O | microbial growth | – | PA14 | – | – | MIC | > 64 µg/mL |
| CC1(C)S[C@@H]2[C@H](NC(=O)[C@H](N)c3ccc(O)cc3)C(=O)N2[C@H]1C(=O)O | microbial growth | disc diffusion | ATCC27853 | 500 µg/mL | – | inhibition zone | 13.8 mm |
| CC(C)c1cccc(=O)c(O)c1 | microbial growth | broth dilution | ATCC27853 | – | – | MIC80 | > 71.4 µM |
| Cc1cc(N)c2ccccc2[n+]1CCCCCCCCCC[n+]1c(C)cc(N)c2ccccc21 | microbial growth | disc diffusion | – | 50 µg/disc | – | inhibition zone | 0 mm |
| CCCCCC(=O)Oc1c(C)c(O)c(C(=O)/C=C/c2ccccc2)c(OC)c1C | microbial killing | broth dilution | ATCC27853 | – | – | MBC | > 5000 µg/mL |
| CC(C)CC1NC(=O)C(C(=O)NC(C(=O)NC2C(=O)N3C2SC(C)(C)C3C(=O)O)c2ccccc2)=C1O (stereo not drawn) | microbial growth | well diffusion | PAO1 | 200 µM | – | inhibition zone | 11.7 mm |
| CC(C)Oc1c(NC(=O)c2ccc(NC(=O)[C@H](CC(N)=O)NC(=O)c3ccc(NC(=O)c4ccc(S(C)(=O)=O)cc4)cc3)cc2)ccc(C(=O)Nc2ccc(C(=O)O)cc2)c1O | microbial growth | – | PA14 | – | – | MIC | > 64 µg/mL |
| COc1cc(Cc2cnc(N)nc2N)cc(OC)c1OC | microbial killing | broth dilution | – | – | 48 h | MBC | 16 µg/mL (≈ 55.1 µM) |
| COc1cc(C=Cc2cc(-c3ccc(N(C)C)cc3)nc(O)n2)ccc1O | microbial growth | disc diffusion | ATCC27853 | 250 µg/mL | – | inhibition zone | 7 mm |
